In the array DNA melting data of Ke et al. (doi:10.1101/2024.01.08.574731) one finds folding enthalpy and Tm data, which are given here for 37 sequences.

Series [1] in a line: folding enthalpy; higher = less favourable; fluorescence melt of hairpins on a sequencing array, two-state fit. Particulars: sodium 0.088 M. The gist of the method:
(§1)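 With Cy3 and quencher oligos annealed, library hairpins on a sequenced MiSeq flow cell were imaged for Cy3 fluorescence in 50 mM Na-HEPES pH 8.0, 25 mM NaCl, in 2.5 °C steps up to 60 °C. Melting temperature and folding enthalpy were derived from bootstrapped two-state fits of signals normalised to pre-quench Cy3 and to control constructs. Four replicates were combined by inverse variance, with fitted temperatures raised by 9.35 °C to match UV melts.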

The nature of series [2]: melting temperature; fluorescence melt of hairpins on a sequencing array, two-state fit, raised by 9.35 °C to match UV melts. The following applies: sodium 0.088 M. The method, boiled down:
as §1

Take GGAGTGAAAACTCC (((((....))))): the folding enthalpy in series [1] was -27.2 kcal/mol. Besides, in series [2], the Tm amounted to 54.8 °C.

As for GGTCAGAAATGACC (((((....))))), in series [1], the folding enthalpy was -28.2 kcal/mol. Besides, the Tm in series [2] is 53.6 °C.

With GCGTCCTAACGC ((((....)))), the folding enthalpy in series [1] was -26.4 kcal/mol. Also, the Tm in series [2] is 54.8 °C.

For the sequence GGGACTGGAAACGGTCCC (((((.(....).))))), the folding enthalpy in series [1] was -44.6 kcal/mol. Also, the Tm in series [2] was found to be 57.6 °C.

CGGGCGGAAACGCACCG ((((((....))).))): in series [1], the folding enthalpy was -16.9 kcal/mol. The Tm in series [2] came to 60.4 °C.

With GACCGAGGAAACTCGACC (..((((....))))..), the folding enthalpy in series [1] is -14.3 kcal/mol. For the same sequence, in series [2], the Tm is 26.6 °C.

As to GATACCGAAAGGTCATC ((((((....))).))), the folding enthalpy in series [1] is -17 kcal/mol. For the same sequence, in series [2], the Tm turned out to be 35.6 °C.

In the case of GCTCTGGGAAACCAGAAC (.(((((....))))).), the folding enthalpy in series [1] was -16.9 kcal/mol. For the same sequence, the Tm in series [2] is 37.1 °C.

Turning to GCGTGAGGAAACTTACGC ((((.((....)).)))), the folding enthalpy in series [1] is -33.8 kcal/mol. Moreover, the Tm in series [2] amounted to 52 °C.

Consider GATCGTGCAACGATC ((((((...)))))), for which the folding enthalpy in series [1] was -41 kcal/mol. The Tm in series [2] was found to be 67.8 °C.

Turning to GCCGTCGAAAGACAGGC ((((((....))).))), the folding enthalpy in series [1] was -27 kcal/mol. The Tm in series [2] came out at 65.2 °C.

As for GATCAGCGGCTGATC ((((((...)))))), in series [1], the folding enthalpy is -51 kcal/mol. Besides, the Tm in series [2] came out at 50.7 °C.

With GCGTATGGAAACATACAC (.(((((....))))).), the folding enthalpy in series [1] was -15.8 kcal/mol. Moreover, in series [2], the Tm is 36.7 °C.

In the case of GATCGGTGTCCCGATC ((((((....)))))), the folding enthalpy in series [1] was -38.3 kcal/mol. In addition, the Tm in series [2] came to 58.4 °C.

Turning to GGCTTCGGAAACAAAGCC (((((.(....).))))), in series [1], the folding enthalpy was -28.3 kcal/mol. Besides, the Tm in series [2] is 44.2 °C.

As for GTAAGGGGAAACCCTCAC ((.((((....)))).)), in series [1], the folding enthalpy was -13.7 kcal/mol. Moreover, in series [2], the Tm worked out at 30.2 °C.

As for GTCCACGAAAGTGAGAC ((((((....))).))), the folding enthalpy in series [1] is -23.8 kcal/mol. Also, the Tm in series [2] is 52.2 °C.

Turning to GTTGATCGAAAGATTAAC (((.(((....))).))), in series [1], the folding enthalpy is -30.6 kcal/mol. Further, the Tm in series [2] stood at 44.8 °C.

On to ATTACGAAAGTAAT (((((....))))), for which the folding enthalpy in series [1] is -17.5 kcal/mol. In addition, the Tm in series [2] came to 44.4 °C.

As for GATCGGTGATCCGATC ((((((....)))))), the folding enthalpy in series [1] was -41.2 kcal/mol. In series [2], the Tm was 56.8 °C.

On to GATCAATAGTTTGATC ((((((....)))))), for which the folding enthalpy in series [1] is -30.6 kcal/mol. In addition, the Tm in series [2] came out at 42.7 °C.

In the case of GATGTTGGAAACAACACC (.(((((....))))).), the folding enthalpy in series [1] is -15.6 kcal/mol. Further, the Tm in series [2] turned out to be 34.8 °C.

As for GTGGACGAAAGTCCCCAC ((((((....)))..))), in series [1], the folding enthalpy was -8.05 kcal/mol. For the same sequence, the Tm in series [2] worked out at 37.2 °C.

Regarding GCTCGGCGAAAGCAGCGC ((.(.((....)).).)), in series [1], the folding enthalpy was -14 kcal/mol. The Tm in series [2] turned out to be 58.5 °C.

Regarding GCTAATCGAAAGATCAGC (((.(((....))).))), the folding enthalpy in series [1] was -29.4 kcal/mol. Moreover, the Tm in series [2] worked out at 41.2 °C.

On to GACCGGGGAAACCCGGCC (.(((((....))))).), for which the folding enthalpy in series [1] is -11.2 kcal/mol. Besides, the Tm in series [2] is 50.4 °C.

Take GTCACCACGAAAGTGGAC (((..(((....)))))): the folding enthalpy in series [1] was -7.89 kcal/mol. Also, the Tm in series [2] is 31.1 °C.

Turning to GATCTGGTGGCAGATC ((((((....)))))), in series [1], the folding enthalpy is -33.9 kcal/mol. Besides, the Tm in series [2] worked out at 50.1 °C.

Turning to GCGAAGGGAAACCTTTGC ((.((((....)))).)), the folding enthalpy in series [1] was -34.6 kcal/mol. Further, in series [2], the Tm was determined as 49.8 °C.

On to GATCGTGTATACGATC ((((((....)))))), for which the folding enthalpy in series [1] was -46 kcal/mol. The Tm in series [2] turned out to be 62.1 °C.

In the case of GGTAGCGAAAGCTGAACC ((((((....)))..))), the folding enthalpy in series [1] was -17.6 kcal/mol. Further, the Tm in series [2] is 38.2 °C.

For the sequence GGTTCGCCGAAAGGCACC (((..(((....)))))), the folding enthalpy in series [1] is -8.49 kcal/mol. Also, the Tm in series [2] stood at 30.1 °C.

As to GCACTGGCGAAAGCCTGC (((..(((....)))))), the folding enthalpy in series [1] is -12.1 kcal/mol. In addition, in series [2], the Tm stood at 44.3 °C.

For the sequence GATCCCGTTTGGGATC ((((((....)))))), the folding enthalpy in series [1] is -43.4 kcal/mol. Also, the Tm in series [2] turned out to be 63.6 °C.

GTCCTCGCGAAAGCGGAC (((..(((....)))))): the folding enthalpy in series [1] is -12.7 kcal/mol. The Tm in series [2] came out at 43.7 °C.

On to GGAGTTACGAAAGTATCC (((..(((....)))))), for which, in series [1], the folding enthalpy was -9.09 kcal/mol. Further, the Tm in series [2] came out at 26.1 °C.

GTATACACGAAAGTGTAC (((..(((....)))))): the folding enthalpy in series [1] is -9.78 kcal/mol. Moreover, in series [2], the Tm worked out at 31.1 °C.
